Test results published in ChEMBL document CHEMBL1255410, “Activity of the investigational fluoroquinolone finafloxacin against ciprofloxacin-sensitive and -resistant Acinetobacter baumannii isolates” (2010).
Values after ≈ are worked out from the molar mass of the structure shown.

Tests used:
Format in all cases: functional
Acinetobacter baumannii [1] = test: Antimicrobial activity against Acinetobacter baumannii isolate 6 at pH 5.8
Method in brief: (§1)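 Agar dilution MIC on Mueller-Hinton agar acidified to pH 5.8 with HCl before the antibiotic-containing plates were poured. Agar pH was checked after solidifying. Plates were made the same day from fresh medium. Both fluoroquinolones were tested simultaneously against A. baumannii isolates with characterized gyrA/parC genes. MICs are in μg/ml.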

Acinetobacter baumannii [2] = test: Antimicrobial activity against Acinetobacter baumannii isolate 34 harboring GyrA Ser83-Leu mutation at pH 7.2
Method in brief: (§2)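 Agar dilution MIC on Mueller-Hinton agar. For the acidic condition, HCl was added to bring the agar to pH 5.8 before pouring the antibiotic plates, and the pH was checked after the agar set. The standard condition was pH 7.2. Both drugs' plates were made the same day from fresh medium, and MICs were read at the same time.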

Acinetobacter baumannii [3] = test: Antimicrobial activity against adeB overexpressing Acinetobacter baumannii isolate 68 harboring GyrA Ser83-Leu and ParC Ser80-Leu mutation at pH 5.8; method in brief: as §1
Acinetobacter baumannii [4] = test: Antimicrobial activity against Acinetobacter baumannii isolate 2 at pH 7.2
Method in brief: (§3)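 MIC by agar dilution on Mueller-Hinton agar under standard conditions (pH 7.2), against isolates with characterized gyrA/parC genes. Agar pH was checked after solidifying. Plates for both drugs were prepared the same day from freshly made media, and MICs were determined simultaneously with the pH 5.8 set.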

Acinetobacter baumannii [5] = test: Antimicrobial activity against Acinetobacter baumannii isolate 36 harboring GyrA Ser83-Leu mutation at pH 7.2; method in brief: as §2
Acinetobacter baumannii [6] = test: Antimicrobial activity against Acinetobacter baumannii isolate 10 at pH 7.2; method in brief: as §3
Acinetobacter baumannii [7] = test: Antimicrobial activity against Acinetobacter baumannii isolate 37 harboring GyrA Ser83-Leu mutation at pH 7.2; method in brief: as §2
Acinetobacter baumannii [8] = test: Antimicrobial activity against Acinetobacter baumannii isolate 31 harboring GyrA Ser83-Leu mutation at pH 7.2; method in brief: as §3
Acinetobacter baumannii [9] = test: Antimicrobial activity against Acinetobacter baumannii isolate 31 harboring GyrA Ser83-Leu mutation at pH 5.8
Method in brief: (§4)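 MIC by agar dilution on Mueller-Hinton agar acidified to pH 5.8 with HCl before antibiotic-containing plates were poured. Agar pH was rechecked once the agar had solidified. Isolates had characterized gyrA/parC genes. Plates for both drugs were made the same day from fresh media, and MICs were read in parallel with the standard-pH set.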

Acinetobacter baumannii [10] = test: Antimicrobial activity against Acinetobacter baumannii isolate 16 at pH 7.2; method in brief: as §3
Acinetobacter baumannii [11] = test: Antimicrobial activity against Acinetobacter baumannii isolate 35 harboring GyrA Ser83-Leu mutation at pH 7.2; method in brief: as §2
Acinetobacter baumannii [12] = test: Antimicrobial activity against Acinetobacter baumannii isolate 26 harboring GyrA Ser83-Leu mutation at pH 7.2; method in brief: as §3
Acinetobacter baumannii [13] = test: Antimicrobial activity against Acinetobacter baumannii isolate 14 at pH 7.2; method in brief: as §3
Acinetobacter baumannii [14] = test: Antimicrobial activity against Acinetobacter baumannii isolate 16 at pH 5.8; method in brief: as §4
Acinetobacter baumannii [15] = test: Antimicrobial activity against Acinetobacter baumannii isolate 25 harboring GyrA Ser83-Leu mutation at pH 7.2; method in brief: as §3
Acinetobacter baumannii [16] = test: Antimicrobial activity against Acinetobacter baumannii isolate 39 harboring GyrA Ser83-Leu mutation at pH 5.8; method in brief: as §2
Acinetobacter baumannii [17] = test: Antimicrobial activity against Acinetobacter baumannii isolate 66 harboring GyrA Ser83-Leu mutation at pH 5.8; method in brief: as §1
Acinetobacter baumannii [18] = test: Antimicrobial activity against Acinetobacter baumannii isolate 51 harboring GyrA Ser83-Leu and ParC Ser80-Leu mutation at pH 7.2; method in brief: as §2
Acinetobacter baumannii [19] = test: Antimicrobial activity against Acinetobacter baumannii isolate 8 at pH 7.2
Method in brief: (§5)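 Agar dilution MIC on Mueller-Hinton agar under standard conditions (pH 7.2). Antibiotic-containing plates were made the same day from freshly prepared medium. Agar pH was checked after solidifying. Both fluoroquinolones were tested simultaneously against A. baumannii isolates with characterized gyrA/parC genes. MICs are in μg/ml.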

Acinetobacter baumannii [20] = test: Antimicrobial activity against Acinetobacter baumannii isolate 34 harboring GyrA Ser83-Leu mutation at pH 5.8; method in brief: as §2
Acinetobacter baumannii [21] = test: Antimicrobial activity against Acinetobacter baumannii isolate 9 at pH 5.8; method in brief: as §1
Acinetobacter baumannii [22] = test: Antimicrobial activity against Acinetobacter baumannii isolate 57 harboring GyrA Ser83-Leu and ParC Ser80-Phe mutation at pH 7.2; method in brief: as §5
Acinetobacter baumannii [23] = test: Antimicrobial activity against Acinetobacter baumannii isolate 42 harboring GyrA Ser83-Leu mutation at pH 7.2; method in brief: as §2
Acinetobacter baumannii [24] = test: Antimicrobial activity against Acinetobacter baumannii isolate 5 at pH 7.2; method in brief: as §2
Acinetobacter baumannii [25] = test: Antimicrobial activity against Acinetobacter baumannii isolate 1 at pH 5.8; method in brief: as §4
Acinetobacter baumannii [26] = test: Antimicrobial activity against Acinetobacter baumannii isolate 52 harboring GyrA Ser83-Leu and ParC Ser80-Leu mutation at pH 5.8; method in brief: as §2
Acinetobacter baumannii [27] = test: Antimicrobial activity against Acinetobacter baumannii isolate 65 harboring GyrA Ser83-Leu and ParC Ser80-Leu mutation at pH 5.8; method in brief: as §1
Acinetobacter baumannii [28] = test: Antimicrobial activity against Acinetobacter baumannii isolate 64 harboring GyrA Ser83-Leu and ParC Ser80-Leu mutation at pH 5.8; method in brief: as §1
Acinetobacter baumannii [29] = test: Antimicrobial activity against Acinetobacter baumannii isolate 27 harboring GyrA Ser83-Leu mutation at pH 7.2; method in brief: as §3
Acinetobacter baumannii [30] = test: Antimicrobial activity against Acinetobacter baumannii isolate 30 harboring GyrA Ser83-Leu mutation at pH 7.2; method in brief: as §3
Acinetobacter baumannii [31] = test: Antimicrobial activity against Acinetobacter baumannii isolate 49 harboring GyrA Ser83-Leu and ParC Ser80-Leu mutation at pH 7.2; method in brief: as §2
Acinetobacter baumannii [32] = test: Antimicrobial activity against Acinetobacter baumannii isolate 3 at pH 7.2; method in brief: as §3
Acinetobacter baumannii [33] = test: Antimicrobial activity against Acinetobacter baumannii isolate 29 harboring GyrA Ser83-Leu mutation at pH 7.2; method in brief: as §3
Acinetobacter baumannii [34] = test: Antimicrobial activity against Acinetobacter baumannii isolate 52 harboring GyrA Ser83-Leu and ParC Ser80-Leu mutation at pH 7.2; method in brief: as §2
Acinetobacter baumannii [35] = test: Antimicrobial activity against Acinetobacter baumannii isolate 63 harboring GyrA Ser83-Leu and ParC Glu84-Lys mutation at pH 5.8; method in brief: as §1
Acinetobacter baumannii [36] = test: Antimicrobial activity against Acinetobacter baumannii isolate 4 at pH 7.2; method in brief: as §2
Acinetobacter baumannii [37] = test: Antimicrobial activity against adeB overexpressing Acinetobacter baumannii isolate 67 harboring GyrA Ser83-Leu and ParC Ser80-Leu mutation at pH 7.2; method in brief: as §5
Acinetobacter baumannii [38] = test: Antimicrobial activity against Acinetobacter baumannii isolate 30 harboring GyrA Ser83-Leu mutation at pH 5.8; method in brief: as §4
Acinetobacter baumannii [39] = test: Antimicrobial activity against Acinetobacter baumannii isolate 9 at pH 7.2; method in brief: as §5
Acinetobacter baumannii [40] = test: Antimicrobial activity against Acinetobacter baumannii isolate 6 at pH 7.2; method in brief: as §5
Acinetobacter baumannii [41] = test: Antimicrobial activity against Acinetobacter baumannii isolate 17 at pH 7.2; method in brief: as §3
Acinetobacter baumannii [42] = test: Antimicrobial activity against Acinetobacter baumannii isolate 7 at pH 7.2; method in brief: as §5
Acinetobacter baumannii [43] = test: Antimicrobial activity against Acinetobacter baumannii isolate 28 harboring GyrA Ser83-Leu mutation at pH 7.2; method in brief: as §3
Acinetobacter baumannii [44] = test: Antimicrobial activity against Acinetobacter baumannii isolate 44 harboring GyrA Ser83-Leu and ParC Glu84-Lys mutation at pH 7.2; method in brief: as §2

In the case of `O=C(O)c1cn(C2CC2)c2cc(N3CCNCC3)c(F)cc2c1=O` [CIPROFLOXACIN], the MIC (Acinetobacter baumannii [1]) is reported as 2 µg/mL (≈ 6.04 µM), the MIC (Acinetobacter baumannii [2]) is reported as 8 µg/mL (≈ 24.1 µM) and the MIC (Acinetobacter baumannii [3]) is reported as > 128 µg/mL. For the same molecule, the MIC (Acinetobacter baumannii [4]) was 0.06 µg/mL (≈ 0.181 µM), the MIC (Acinetobacter baumannii [5]) was 16 µg/mL (≈ 48.3 µM) and the MIC (Acinetobacter baumannii [6]) was 0.25 µg/mL (≈ 0.754 µM). It also gave an MIC (Acinetobacter baumannii [7]) of 16 µg/mL (≈ 48.3 µM), an MIC (Acinetobacter baumannii [8]) of 8 µg/mL (≈ 24.1 µM) and an MIC (Acinetobacter baumannii [9]) of 32 µg/mL (≈ 96.6 µM). It also gave an MIC (Acinetobacter baumannii [10]) of 1 µg/mL (≈ 3.02 µM), an MIC (Acinetobacter baumannii [11]) of 8 µg/mL (≈ 24.1 µM) and an MIC (Acinetobacter baumannii [12]) of 4 µg/mL (≈ 12.1 µM). It also gave an MIC (Acinetobacter baumannii [13]) of 0.5 µg/mL (≈ 1.51 µM), an MIC (Acinetobacter baumannii [14]) of 4 µg/mL (≈ 12.1 µM) and an MIC (Acinetobacter baumannii [15]) of 4 µg/mL (≈ 12.1 µM). The MIC (Acinetobacter baumannii [16]) was > 128 µg/mL, the MIC (Acinetobacter baumannii [17]) was 128 µg/mL (≈ 386 µM) and the MIC (Acinetobacter baumannii [18]) was 128 µg/mL (≈ 386 µM). The MIC (Acinetobacter baumannii [19]) was 0.25 µg/mL (≈ 0.754 µM), the MIC (Acinetobacter baumannii [20]) was 128 µg/mL (≈ 386 µM) and the MIC (Acinetobacter baumannii [21]) was 2 µg/mL (≈ 6.04 µM). It also gave an MIC (Acinetobacter baumannii [22]) of 128 µg/mL (≈ 386 µM), an MIC (Acinetobacter baumannii [23]) of 16 µg/mL (≈ 48.3 µM) and an MIC (Acinetobacter baumannii [24]) of 0.12 µg/mL (≈ 0.362 µM). The MIC (Acinetobacter baumannii [25]) was 2 µg/mL (≈ 6.04 µM), the MIC (Acinetobacter baumannii [26]) was > 128 µg/mL and the MIC (Acinetobacter baumannii [27]) was > 128 µg/mL. The MIC (Acinetobacter baumannii [28]) was > 128 µg/mL, the MIC (Acinetobacter baumannii [29]) was 4 µg/mL (≈ 12.1 µM) and the MIC (Acinetobacter baumannii [30]) was 8 µg/mL (≈ 24.1 µM). It also gave an MIC (Acinetobacter baumannii [31]) of 128 µg/mL (≈ 386 µM), an MIC (Acinetobacter baumannii [32]) of 0.12 µg/mL (≈ 0.362 µM) and an MIC (Acinetobacter baumannii [33]) of 4 µg/mL (≈ 12.1 µM). For the same molecule, the MIC (Acinetobacter baumannii [34]) was 128 µg/mL (≈ 386 µM), the MIC (Acinetobacter baumannii [35]) was > 128 µg/mL and the MIC (Acinetobacter baumannii [36]) was 0.12 µg/mL (≈ 0.362 µM). The MIC (Acinetobacter baumannii [37]) was > 128 µg/mL, the MIC (Acinetobacter baumannii [38]) was 32 µg/mL (≈ 96.6 µM) and the MIC (Acinetobacter baumannii [39]) was 0.25 µg/mL (≈ 0.754 µM). It also gave an MIC (Acinetobacter baumannii [40]) of 0.12 µg/mL (≈ 0.362 µM), an MIC (Acinetobacter baumannii [41]) of 1 µg/mL (≈ 3.02 µM) and an MIC (Acinetobacter baumannii [42]) of 0.12 µg/mL (≈ 0.362 µM). It also gave an MIC (Acinetobacter baumannii [43]) of 4 µg/mL (≈ 12.1 µM) and an MIC (Acinetobacter baumannii [44]) of 32 µg/mL (≈ 96.6 µM).
